According to ChEMBL document CHEMBL1135891, “Development of long-acting dopamine transporter ligands as potential cocaine-abuse therapeutic agents: chiral hydroxyl-containing derivatives of 1-[2-[bis(4-fluorophenyl)methoxy]ethyl]-4-(3-phenylpropyl)piperazine and 1-[2-(diphenylmethoxy)ethyl]-4-(3-phenylpropyl)piperazine” (J Med Chem, 2002):

Legend:
[1] = target: Sodium-dependent serotonin transporter (Rattus norvegicus, UniProt P31652); test: Binding affinity for serotonin transporter
In short: (§1)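 [125I]RTI-55 competition binding. Drugs and blockers in 55.2 mM sodium phosphate buffer pH 7.4 with 1 mg/mL BSA. Radioligand in the same buffer with chymostatin, leupeptin, EDTA and EGTA. Triplicate incubation for 18–24 h at 4 °C to equilibrium. Filtered over GF/B filters presoaked in 2% polyethylenimine, washed with ice-cold Tris-HCl/NaCl pH 7.4. Ki derived.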

[2] = target: Monoamine transporters; serotonin & dopamine (Rattus norvegicus) (UniProt P31652+P23977); test: Selectivity ratio for serotonin transporter to dopamine transporter; type: protein assay
[3] = target: Sodium-dependent dopamine transporter (Rattus norvegicus, UniProt P23977); test: Binding affinity for dopamine transporter; in short: as §1
[4] = tested on: Rattus norvegicus; test: Dopamine (DA) reuptake inhibition properties of in vivo extracellular dopamine (ECDA) levels in rat nucleus accumbens microdialysis assay, at […]; type: functional
In short: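 Male Sprague–Dawley rats (300–450 g), conscious and freely moving, with jugular catheters and nucleus accumbens probes (2 mm exchange surface). Single iv doses (as salt) of drug or saline vehicle given after three baseline samples. Dialysate taken every 20 min for 2 h, DA by microbore HPLC-EC. Values are pg/5 µL, mean ± SEM, n = 4–5 rats/group. Repeated-measures ANOVA.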

Sodium-dependent serotonin transporter, sequence (P31652 whole entry): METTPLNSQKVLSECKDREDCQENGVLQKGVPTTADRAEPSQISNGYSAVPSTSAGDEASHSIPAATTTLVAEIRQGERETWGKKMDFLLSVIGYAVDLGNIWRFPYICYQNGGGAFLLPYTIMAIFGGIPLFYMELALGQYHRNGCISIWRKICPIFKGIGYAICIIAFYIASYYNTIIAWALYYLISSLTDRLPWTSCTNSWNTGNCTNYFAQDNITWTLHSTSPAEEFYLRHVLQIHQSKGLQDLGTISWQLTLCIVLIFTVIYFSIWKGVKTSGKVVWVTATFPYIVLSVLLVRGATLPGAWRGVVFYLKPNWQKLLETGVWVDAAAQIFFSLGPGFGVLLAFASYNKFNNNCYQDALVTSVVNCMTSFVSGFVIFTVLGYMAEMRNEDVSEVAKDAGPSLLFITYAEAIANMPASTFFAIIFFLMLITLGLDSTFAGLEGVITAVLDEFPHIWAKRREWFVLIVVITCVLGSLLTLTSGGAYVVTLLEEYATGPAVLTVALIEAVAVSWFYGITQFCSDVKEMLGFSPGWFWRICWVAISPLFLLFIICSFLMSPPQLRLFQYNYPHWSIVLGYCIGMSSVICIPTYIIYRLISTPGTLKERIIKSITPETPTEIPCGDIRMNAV
Monoamine transporters; serotonin & dopamine (Rattus norvegicus), sequence (P23977 whole entry, looked up): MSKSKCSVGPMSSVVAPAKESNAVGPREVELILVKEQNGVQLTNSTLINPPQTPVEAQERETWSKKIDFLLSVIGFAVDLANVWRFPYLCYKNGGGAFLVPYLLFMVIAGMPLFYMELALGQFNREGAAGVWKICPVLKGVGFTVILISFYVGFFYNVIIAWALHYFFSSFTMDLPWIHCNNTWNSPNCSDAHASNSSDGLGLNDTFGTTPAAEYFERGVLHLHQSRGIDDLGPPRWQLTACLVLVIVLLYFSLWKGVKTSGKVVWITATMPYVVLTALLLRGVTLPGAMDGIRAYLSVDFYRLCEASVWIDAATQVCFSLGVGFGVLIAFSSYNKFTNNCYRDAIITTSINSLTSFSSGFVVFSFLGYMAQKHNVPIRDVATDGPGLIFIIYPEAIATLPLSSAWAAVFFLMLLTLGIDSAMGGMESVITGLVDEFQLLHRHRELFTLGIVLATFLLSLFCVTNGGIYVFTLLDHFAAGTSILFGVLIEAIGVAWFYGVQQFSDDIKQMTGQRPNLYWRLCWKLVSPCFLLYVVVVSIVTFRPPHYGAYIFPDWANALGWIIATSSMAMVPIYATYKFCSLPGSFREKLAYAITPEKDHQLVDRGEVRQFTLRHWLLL
Monoamine transporters; serotonin & dopamine (Rattus norvegicus), sequence (P31652 whole entry, looked up): as the sequence (P31652 whole entry) above
Sodium-dependent dopamine transporter, sequence (P23977 whole entry): as the sequence (P23977 whole entry, looked up) above

Structure (SMILES) | Ki [1] [nM] | Ratio [2] | Ki [3] [nM] | DA level [4] [pg 5ul-1]
OCC(c1ccccc1)N1CCN(CCOC(c2ccc(F)cc2)c2ccc(F)cc2)CC1 (racemic) | 2500 | 52 | 48 | –
O[C@@H](CN1CCN(CCOC(c2ccccc2)c2ccccc2)CC1)c1ccccc1 | 330 | 2 | 170 | –
O[C@@H](Cc1ccccc1)CN1CCN(CCOC(c2ccccc2)c2ccccc2)CC1 | 2160 | 939 | 2.3 | –
O[C@H](CN1CCN(CCOC(c2ccc(F)cc2)c2ccc(F)cc2)CC1)c1ccccc1 | 77 | 7 | 11 | –
O[C@H](Cc1ccccc1)CN1CCN(CCOC(c2ccccc2)c2ccccc2)CC1 | 1800 | 72 | 25 | –
O[C@H](Cc1ccccc1)CN1CCN(CCOC(c2ccc(F)cc2)c2ccc(F)cc2)CC1 | 160 | 13 | 12 | 1.73
Fc1ccc(C(OCCN2CCN(CCc3ccccc3)CC2)c2ccc(F)cc2)cc1 | 36 | 5 | 8 | –
O[C@@H](CN1CCN(CCOC(c2ccc(F)cc2)c2ccc(F)cc2)CC1)c1ccccc1 | 13 | 0.5 | 26 | –
O[C@@H](Cc1ccccc1)CN1CCN(CCOC(c2ccc(F)cc2)c2ccc(F)cc2)CC1 | 230 | 307 | 0.75 | 1.73
OC(Cc1ccccc1)CN1CCN(CCOC(c2ccc(F)cc2)c2ccc(F)cc2)CC1 (racemic) | 120 | 52 | 2.3 | –
OCC(c1ccccc1)N1CCN(CCOC(c2ccccc2)c2ccccc2)CC1 (racemic) | 3800 | 32 | 120 | –
O[C@H](CN1CCN(CCOC(c2ccccc2)c2ccccc2)CC1)c1ccccc1 | 1400 | 47 | 30 | –
